Laboratory results published in ChEMBL document CHEMBL4392827, “Tryptamine derivatives disarm colistin resistance in polymyxin-resistant gram-negative bacteria” (Bioorg Med Chem, 2019).

Tests used:
Klebsiella pneumoniae [1] = experiment: Toxicity in Klebsiella pneumoniae B9 after 18 hrs by broth microdilution assay; type: organism-based
Summary of the method: (§1)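 Single-agent MIC per CLSI broth microdilution. Cells from a 4–6 h culture in cation-adjusted Mueller-Hinton broth adjusted to 5 ×10^5 CFU/mL. Compound (DMSO stock) added to 200 μM top concentration and twofold serially diluted six times, with an untreated control row. Plates sealed and incubated stationary at 37°C for 18 h before MIC read.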

Acinetobacter baumannii [2] = experiment: Potentiation of colistin-induced antimicrobial activity against colistin-resistant Acinetobacter baumannii isolate 3942 assessed as fold reduction in colistin MIC at 10 uM after 18 hrs by broth microdilution assay; type: functional
Summary of the method: (§2)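 CLSI-adapted broth microdilution. Bacteria were grown 4–6 h in cation-adjusted Mueller-Hinton broth and subcultured to 5 ×10^5 CFU/mL. The subculture was dosed with adjuvant from DMSO stock at a constant final concentration, then colistin was added and serially diluted across wells. Plates were incubated stationary at 37°C for 18 h and the MIC recorded. Fold reduction is relative to the colistin MIC without adjuvant.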

Escherichia coli [3] = experiment: Potentiation of colistin-induced antimicrobial activity against Escherichia coli ATCC 25922 assessed as fold reduction in colistin MIC at 60 uM after 18 hrs by broth microdilution assay; type: functional
Summary of the method: (§3)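 Bacteria grown 4–6 h in cation-adjusted Mueller-Hinton broth and diluted to 5 ×10^5 CFU/mL. Adjuvant from DMSO stock held at fixed 60 μM while colistin is twofold serially diluted in the same adjuvant-dosed broth. Plates sealed and kept stationary at 37°C for 18 h. Colistin MIC read and fold reduction taken relative to colistin alone.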

Acinetobacter baumannii [4] = experiment: Toxicity in Acinetobacter baumannii ATCC 17978 expressing mcr1 gene after 18 hrs by broth microdilution assay; type: organism-based; summary of the method: as §1
Acinetobacter baumannii [5] = experiment: Potentiation of colistin-induced antimicrobial activity against colistin-resistant Acinetobacter baumannii 4106 assessed as fold reduction in colistin MIC at 60 uM after 18 hrs by broth microdilution assay; type: functional
Summary of the method: (§4)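 Checkerboard-style resensitization following adapted CLSI broth microdilution. Bacteria were grown 4–6 h in CAMHB and subcultured to 5×10^5 CFU/mL. Adjuvant was added from DMSO stock and held constant while colistin was serially diluted in the dosed subculture. Plates were incubated stationary at 37°C for 18 h, then MICs were read. Fold reduction was taken relative to the colistin MIC without adjuvant.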

Klebsiella pneumoniae [6] = experiment: Potentiation of colistin-induced antimicrobial activity against Klebsiella pneumoniae ATCC BAA-2146 expressing NDM1 gene assessed as fold reduction in colistin MIC at 60 uM after 18 hrs by broth microdilution assay; type: functional; summary of the method: as §3
Klebsiella pneumoniae [7] = experiment: Potentiation of colistin-induced antimicrobial activity against colistin-resistant Klebsiella pneumoniae isolate A5 assessed as fold reduction in colistin MIC at 60 uM after 18 hrs by broth microdilution assay; type: functional; summary of the method: as §4
Acinetobacter baumannii [8] = experiment: Potentiation of colistin-induced antimicrobial activity against colistin-resistant Acinetobacter baumannii isolate 3942 after 18 hrs by broth microdilution assay; type: functional, organism-based
Summary of the method: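 Colistin MIC was determined by adapted CLSI broth microdilution in CAMHB (5×10^5 CFU/mL inoculum), with adjuvant held at fixed levels of 5, 10, 15, 20, 30, 40, 50 or 60 μM. Adjuvant was dosed from DMSO stock while colistin was serially diluted. Plates were incubated stationary at 37°C for 18 h. Fold reduction was taken versus colistin alone.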

Klebsiella pneumoniae [9] = experiment: Induction of membrane permeabilization in colistin-resistant Klebsiella pneumoniae isolate C3 at 60 uM measured after 1 hr by SYTO-9/propidium iodide staining based fluorescence assay relative to control; type: functional
Summary of the method: (§5)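 Cells were grown overnight in CAMHB at 37°C, diluted 1:10 and grown 4 h more to an OD600 of ~0.3. They were pelleted, washed with sterile water and resuspended at 1/10 volume in water containing compound. After 1 h at 37°C with shaking, cells were washed and stained with SYTO-9/propidium iodide (1:1, 3 μL/mL) for 15 min at RT. Emission was read at 530 and 645 nm (excitation 485 nm), and the green/red ratio was expressed as % of the untreated control.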

Acinetobacter baumannii [10] = experiment: Potentiation of colistin-induced antimicrobial activity against colistin-resistant Acinetobacter baumannii isolate 3942 assessed as fold reduction in colistin MIC at 60 uM incubated for 2 to 24 hrs under shaking condition in presence of 0.001% triton X-100 by broth microdilution assay; type: functional
Klebsiella pneumoniae [11] = experiment: Potentiation of colistin-induced antimicrobial activity against colistin-resistant Klebsiella pneumoniae isolate C3 assessed as fold reduction in colistin MIC at 15 uM after 18 hrs by broth microdilution assay; type: functional; summary of the method: as §2
Acinetobacter baumannii [12] = experiment: Potentiation of colistin-induced antimicrobial activity against colistin-resistant Acinetobacter baumannii isolate 3942 assessed as fold reduction in colistin MIC at 30 uM after 18 hrs by broth microdilution assay; type: functional; summary of the method: as §2
Acinetobacter baumannii [13] = experiment: Potentiation of colistin-induced antimicrobial activity against colistin-resistant Acinetobacter baumannii isolate 3941 assessed as fold reduction in colistin MIC at 60 uM after 18 hrs by broth microdilution assay; type: functional; summary of the method: as §4
Acinetobacter baumannii [14] = experiment: Induction of membrane permeabilization in colistin-resistant Acinetobacter baumannii isolate 3942 at 60 uM measured after 1 hr by SYTO-9/propidium iodide staining based fluorescence assay relative to control; type: functional; summary of the method: as §5
Klebsiella pneumoniae [15] = experiment: Potentiation of colistin-induced antimicrobial activity against colistin-resistant Klebsiella pneumoniae B9 assessed as fold reduction in colistin MIC at 60 uM after 18 hrs by broth microdilution assay; type: functional; summary of the method: as §4
Klebsiella pneumoniae [16] = experiment: Potentiation of colistin-induced antimicrobial activity against colistin-resistant Klebsiella pneumoniae isolate C3 assessed as fold reduction in colistin MIC at 20 uM after 18 hrs by broth microdilution assay; type: functional; summary of the method: as §2
Acinetobacter baumannii [17] = experiment: Potentiation of colistin-induced antimicrobial activity against colistin-resistant Acinetobacter baumannii isolate 3942 assessed as fold reduction in colistin MIC at 30 uM incubated for 2 to 24 hrs under shaking condition in presence of 0.001% triton X-100 by broth microdilution assay; type: functional
Acinetobacter baumannii [18] = experiment: Potentiation of colistin-induced antimicrobial activity against colistin-resistant Acinetobacter baumannii isolate 3942 assessed as fold reduction in colistin MIC at 50 uM after 18 hrs by broth microdilution assay; type: functional; summary of the method: as §2
Acinetobacter baumannii [19] = experiment: Potentiation of colistin-induced antimicrobial activity against Acinetobacter baumannii ATCC 17978 assessed as fold reduction in colistin MIC at 60 uM after 18 hrs by broth microdilution assay; type: functional; summary of the method: as §3
Acinetobacter baumannii [20] = experiment: Toxicity in colistin-resistant Acinetobacter baumannii isolate 3942 at 60 uM after 18 hrs by broth microdilution assay; type: organism-based
[21] = Hemolytic activity in sheep erythrocytes assessed as hemolysis at 100 uM incubated for 1 hr under shaking condition by UV-spectrophotometry; type: ADME, cell-based, Ovis aries, Erythrocyte; details: read-out: Activity
Summary of the method: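 Washed sheep erythrocytes (defibrinated blood spun, resuspended in PBS three times) diluted 10-fold in PBS containing compound from DMSO stock. DMSO negative control (0% lysis), 1% Triton X100 positive control (100% lysis). 1 h at 37°C with shaking, then spun 10 min at 10,000 rpm and supernatant diluted 1:40 in distilled water.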

Acinetobacter baumannii [22] = experiment: Toxicity in Acinetobacter baumannii 4106 after 18 hrs by broth microdilution assay; type: organism-based; details: in vitro; summary of the method: as §1
Acinetobacter baumannii [23] = experiment: Potentiation of colistin-induced antimicrobial activity against colistin-resistant Acinetobacter baumannii isolate 3942 assessed as fold reduction in colistin MIC at 15 uM after 18 hrs by broth microdilution assay; type: functional; summary of the method: as §2
Escherichia coli [24] = experiment: Toxicity in Escherichia coli ATCC 25922 after 18 hrs by broth microdilution assay; type: organism-based; details: in vitro; summary of the method: as §1

Question: With O=C(NCc1c[nH]c2ccccc12)c1cc(Br)c(Br)[nH]1 as the molecule, how does the MIC (Klebsiella pneumoniae [1]) read?
Answer: > 200 µM

Question: And the “fold change (FC)” value (Acinetobacter baumannii [2])?
Answer: 2

Question: What about the “fold change (FC)” value (Escherichia coli [3]) of the same molecule?
Answer: 4

Question: And the MIC (Acinetobacter baumannii [4])?
Answer: > 200 µM

Question: And the “fold change (FC)” value (Acinetobacter baumannii [5])?
Answer: 2048

Question: What about the “fold change (FC)” value (Klebsiella pneumoniae [6]) of the same molecule?
Answer: 0

Question: And the “fold change (FC)” value (Klebsiella pneumoniae [7])?
Answer: 512

Question: And the Activity (Acinetobacter baumannii [8])?
Answer: Dose-dependent effect

Question: And the “fold change (FC)” value (Klebsiella pneumoniae [9])?
Answer: 1.5

Question: And the “fold change (FC)” value (Acinetobacter baumannii [10])?
Answer: 1024

Question: And the “fold change (FC)” value (Klebsiella pneumoniae [11])?
Answer: 64

Question: What about the “fold change (FC)” value (Acinetobacter baumannii [12]) of the same molecule?
Answer: 128

Question: What about the “fold change (FC)” value (Acinetobacter baumannii [13]) of the same molecule?
Answer: 1024

Question: What about the “fold change (FC)” value (Acinetobacter baumannii [14]) of the same molecule?
Answer: 1.9

Question: What about the “fold change (FC)” value (Klebsiella pneumoniae [15]) of the same molecule?
Answer: 2048

Question: And the “fold change (FC)” value (Klebsiella pneumoniae [16])?
Answer: 128

Question: What about the “fold change (FC)” value (Acinetobacter baumannii [17]) of the same molecule?
Answer: 128

Question: What about the “fold change (FC)” value (Acinetobacter baumannii [18]) of the same molecule?
Answer: 512

Question: And the “fold change (FC)” value (Acinetobacter baumannii [19])?
Answer: 4

Question: What about the Activity (Acinetobacter baumannii [20]) of the same molecule?
Answer: Non-Toxic

Question: And the hemolysis at 1 h, 100 µM [21]?
Answer: < 1%

Question: What about the MIC (Acinetobacter baumannii [22]) of the same molecule?
Answer: > 200 µM

Question: And the “fold change (FC)” value (Acinetobacter baumannii [23])?
Answer: 8

Question: And the MIC (Escherichia coli [24])?
Answer: > 200 µM
